# Assay outcomes: PubChem BioAssay, several laboratories
# Only some compounds are listed: those with a hit (about 3.5% of all), similar ones and a draw of the others.
# FXIIa inh 1536: factor XIIa (human) inhibition; P00748; purified FXIIa, Boc-QGR-AMC fluorogenic substrate, 2 h; inhibition, % at 5 µM; 220,000 tested, 0.3% active; AID 800; in the data active means inhibition above about 40%
# Target sequence (P00748 20-372 limits assumed): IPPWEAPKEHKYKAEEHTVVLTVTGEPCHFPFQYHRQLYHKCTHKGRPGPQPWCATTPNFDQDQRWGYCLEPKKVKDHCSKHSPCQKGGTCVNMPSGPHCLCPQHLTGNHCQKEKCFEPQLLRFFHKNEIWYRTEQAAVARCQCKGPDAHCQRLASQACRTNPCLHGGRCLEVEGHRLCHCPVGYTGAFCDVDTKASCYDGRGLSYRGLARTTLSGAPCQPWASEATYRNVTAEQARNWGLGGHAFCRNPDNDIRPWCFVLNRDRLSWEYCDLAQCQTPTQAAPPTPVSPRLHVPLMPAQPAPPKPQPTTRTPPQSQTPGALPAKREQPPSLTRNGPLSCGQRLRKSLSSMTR
# Target sequence (P00748 373-615 limits assumed): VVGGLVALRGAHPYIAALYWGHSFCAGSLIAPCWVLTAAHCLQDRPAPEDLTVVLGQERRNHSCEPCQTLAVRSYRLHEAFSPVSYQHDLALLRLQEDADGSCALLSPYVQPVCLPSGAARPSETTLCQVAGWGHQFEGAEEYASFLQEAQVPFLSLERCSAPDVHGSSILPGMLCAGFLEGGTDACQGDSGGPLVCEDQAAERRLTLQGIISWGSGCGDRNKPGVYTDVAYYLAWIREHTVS
# Thrombin inh: thrombin (human) inhibition; P00734; alpha-thrombin, Boc-VPR-AMC fluorogenic substrate cleavage; inhibition, % at 5 µM; 220,000 tested, 0.26% active;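 active means inhibition at or above 40%; inactive means inhibition below 40%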
#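 System – human alpha-thrombin · Medium – pH 7.5 Tris (50 mM) with NaCl 150 mM, Tween 20 0.05% · Compound – single-point dosing at 5 µM, 0.2% DMSO · Incubation – enzyme reaction carried out at room temperature · Technique – fluorescence of released AMC, ex 355 nm, em 460 nm · Read-out basis – % inhibition of thrombin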
# STAT3 activator: activators of IL-6 induced STAT3 signaling; U3A cells, IL-6 STAT3-luciferase reporter, luminescence; 100% = signal with IL-6 EC80 alone; activation (% of control), % at 5.6 µM; 190,000 tested, 0.91% active;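 active means activation above the screen-wide mean of compound activation plus 3 SD, cut at about 130% in these data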
#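 Assay system – human STAT1-deficient U3A cells with stable STAT3-luciferase reporter · Also added – IL-6 (33 ng/mL) · Schedule – compound 1 h, then IL-6 6 h at 37 °C · Technique – reporter luminescence signal · Evaluation – % activation versus median of IL-6-stimulated wells · Benchmarks – IL-6-only wells as 100% reference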
# FXIa inh 1536: factor XIa (human) inhibition | 220,000 tested, 0.14% active | purified FXIa, Boc-Glu-Ala-Arg-AMC fluorogenic substrate | P03951 | inhibition, % at 5 µM;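 active means inhibition of at least 40%; inactive means inhibition below 40%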;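 further: fluorescence of freed AMC excited at 355 nm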
# KLK5 inh: kallikrein 5 (human) inhibition; recombinant hK5, fluorogenic AMC substrate cleavage; 210,000 tested, 0.59% active; AID 873; inhibition, % at 5 µM;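 active means inhibition of 40% or more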
# AHR act: activates the human aryl hydrocarbon receptor | AHR-responsive luciferase reporter cells, luminescence | activation, % at 5 µM | 320,000 tested, 2.5% active; in the data active means activation above about 47%
# A number is an active result; i = inactive; nt = not tested or not shown.
SMILES,FXIIa inh 1536,Thrombin inh,STAT3 activator,FXIa inh 1536,KLK5 inh,AHR act
COc1ccccc1/C=C/C(=O)OCC(=O)Nc1c(C)nn(-c2ccccc2)c1C,nt,nt,nt,nt,nt,i
CCN1CCN(c2ccc(NC(=O)c3ccc4c(c3)[nH]c(=O)n4Cc3ccc(OC)cc3)cc2)CC1,i,i,i,i,i,i
O=C(CCc1[nH]c2ccccc2c1Sc1ccccc1)NCCO,i,i,i,i,i,i
O=C(COc1ccc2c(c1)OCO2)Nc1ccccc1C(F)(F)F,i,i,i,i,i,i
O=C(CCSc1ccc(F)cc1)NNC(=O)c1ccccc1Cl,nt,nt,nt,nt,nt,i
Cc1cccc(NC(=O)C2CCCN(c3nc(C)cc(C)n3)C2)c1 (stereo unspecified),i,i,i,i,i,i
O=C(CSc1nnc(-c2ccc3c(c2)OCO3)o1)Nc1ncc(Cl)cc1Cl,i,i,i,i,i,133
O=C1OC[C@H](Cc2ccc3c(c2)OCO3)/C1=C\c1ccc2c(c1)OCO2,nt,nt,nt,nt,nt,i
O=C(Nc1nc(-c2cccs2)c(-c2ccccc2)s1)c1ccco1,i,i,i,i,i,i
Cc1cnc(NC(=O)/C=C/c2ccc(Br)o2)s1,i,i,nt,i,i,i
CCCN1C(=O)C(NC(C)=O)c2ccccc21 (stereo unspecified),i,i,i,i,i,i
O=C(NCCCn1ccnc1)c1cc([N+](=O)[O-])cc([N+](=O)[O-])c1,i,i,i,i,i,48
O=C(CSc1nnc(-c2ccncc2)n1Cc1ccco1)c1ccc(Cl)cc1,i,i,i,i,i,i
O=C(CSc1nc2ccccc2[nH]1)Nc1nc(-c2cccc(Br)c2)cs1,i,i,i,i,i,64.5
CCC(Sc1nc2sc(C(=O)OC)c(C)c2c(=O)n1N)C(=O)NCC1CCCO1 (stereo unspecified),i,i,i,i,43,i
C/C(=N/Nc1ccnc2cc(Cl)ccc12)c1ccc(O)cc1,nt,nt,nt,nt,nt,56
CCOc1ccccc1Nc1nc(-c2sc(NC(=O)c3ccco3)nc2C)cs1,i,i,i,i,nt,66
CCOc1ncccc1C(=O)OCC(=O)Nc1ccc(C(N)=O)cc1,45,i,nt,i,42,i
CC(C)CCN1CCN(CC(c2ccccc2)c2ccccc2)CC1CCO (stereo unspecified),i,i,i,i,i,i
CCc1nc2oc3ccccc3c(=O)c2c(=O)n1-c1ccc(C)cc1,i,i,nt,i,i,64.0
CCn1c2ccc(Cl)cc2c2nc3ccccc3nc21,i,i,i,i,i,53
CCn1nc(NC(=O)c2cccnc2)c2cc3cccc(C)c3nc21,i,i,i,i,i,68
CC(=O)C1=C(C)NC(C)=C(C(C)=O)C1c1cccs1,i,i,i,i,79.3,i
Cc1ccc(C2CC(c3cccs3)=NN2C(=O)CSc2nc3ccccc3o2)cc1 (stereo unspecified),i,i,i,i,i,75
O=C(O)/C=C\C(=O)Nc1ccccc1C#Cc1ccc(Br)cc1,i,i,i,i,i,68.6
SMILES,FXIIa inh 1536,Thrombin inh,STAT3 activator,FXIa inh 1536,KLK5 inh,AHR act
O=C(CC(c1ccc(F)cc1)c1ccco1)N1CCCC1 (stereo unspecified),i,i,i,i,i,i
Cc1ccc(NC(=O)CNc2ccc(OC(C)C)cc2)cc1,i,i,i,i,i,i
CCc1ccc(NC(=O)CCn2cccc2)cc1,i,i,i,41,i,i
CC(=O)N/C(=N/c1nc(C)cc(C)n1)Nc1ccc(NC(C)=O)cc1,i,i,i,i,i,i
CCOc1ncccc1C(=O)Nc1ncc(C)s1,i,i,i,i,i,i
COc1cc2[nH]c(=S)nc(NCc3cccs3)c2cc1OC,i,i,i,i,nt,60.3
CCOC(=O)[C@H]1[C@H]2COc3ccc(Br)cc3[C@@H]2N2C(=O)CN(Cc3ccc(F)cc3)C(=O)[C@@]12C,nt,nt,nt,nt,nt,i
COc1ccccc1C(=O)Nc1ccnn1C1CCN(CC2CC=CCC2)CC1 (stereo unspecified),nt,nt,nt,nt,nt,i
O=C(c1ccccc1)N1CCN(S(=O)(=O)c2ccccc2)CC1,i,i,nt,i,i,i
CCOCCCn1cnc2c(c1=O)c1nc3ccccc3nc1n2-c1ccccc1,54,i,i,i,i,i
O=C(NCCCn1ccnc1)Nc1ccc2c(c1)OCO2,nt,nt,nt,nt,nt,50
CC(=O)Oc1oc(-c2ccccc2)nc1C=Nc1ccc(N(C)C)cc1,i,i,nt,i,i,i
CCCc1nnc(NC(=O)CCC(=O)Nc2ccc(F)cc2)s1,i,i,i,i,i,i
CCO[C@@H]1OC(C(=O)N2CCN(Cc3ccccc3)CC2)=C[C@H](c2coc3ccccc3c2=O)[C@H]1CCCO,i,i,nt,i,i,i
CCOc1ncccc1C(=O)N=c1sccn1C,nt,nt,nt,nt,nt,60.4
Cc1cccc(N2CCN(C(=O)c3cc4c(=O)n(C)c5ccccc5c4n3C)CC2C)c1 (stereo unspecified),nt,i,i,i,41.2,67.9
CNC(=O)c1[nH]cnc1C(=O)Nc1cccc(Cl)c1,nt,nt,nt,nt,nt,54.8
Clc1ccc(-c2n[nH]c3c2CCCC3)cc1,i,i,i,i,i,56
c1ccc(N/N=C(\Cc2nc3ccccc3[nH]2)c2ccccc2)cc1,i,i,i,i,i,149
N#CC1C(C#N)N2CCCN2C1c1ccc(Cl)cc1 (stereo unspecified),i,i,i,i,i,48
CCCCNC(=O)C(CC)Sc1nc2sc(C(=O)OC)c(C)c2c(=O)n1N (stereo unspecified),i,i,i,i,i,i
COCCNS(=O)(=O)c1cccc2cccnc12,i,i,nt,i,i,i
Cc1ccc(N/N=C(\C#N)C(N)=S)cc1C,i,i,i,i,i,i
O=C(CN1CCN(Cc2ccc(F)cc2Cl)CC1)NCc1ccccc1,nt,nt,nt,nt,nt,i
O=C(O)Cc1ccc(NC(=O)CCN2C(=O)c3ccc([N+](=O)[O-])cc3C2=O)cc1,100,i,i,i,i,nt
SMILES,FXIIa inh 1536,Thrombin inh,STAT3 activator,FXIa inh 1536,KLK5 inh,AHR act
C=CCc1cccc(/C=N/NC(=O)CNc2cccc3ccccc23)c1O,i,i,i,i,i,i
CCOC(=O)c1c(C)nc2c3ccccc3ccn12,i,i,i,i,i,75
CC1CCCN(C(=O)COc2ccc3c(c2)OCO3)C1 (stereo unspecified),nt,nt,nt,nt,nt,51.7
CN(C(=O)c1cc(-c2ccc3c(c2)OCO3)on1)c1ccccc1,nt,nt,nt,nt,nt,i
O=c1c(-c2cc3ccccc3o2)[n+]([O-])c2ccccc2n1OCc1ccccn1,i,i,i,i,i,i
Cc1ccc(S(=O)(=O)c2cc3ccccc3nc2N)cc1,i,i,i,i,i,i
N#CCSc1ncccc1-c1nc2ccccc2[nH]1,i,i,i,i,i,73.1
COc1cc(C#Cc2c(-c3cncn3C)n(C)c3ccc(-c4ccc(OC)nc4)cc23)cc(OC)c1,nt,nt,nt,nt,nt,59.5
Cc1ccc(C(=O)N/C(=C\c2cn(C)c3ccccc23)C(=O)NCCN2CCOCC2)cc1,nt,nt,nt,nt,nt,i
O=C(O)c1cccc(N/N=C/c2cn(-c3ccccc3)nc2-c2cccs2)c1,nt,i,i,i,i,54.0
